Data from ChEMBL document CHEMBL1152689, “Synthesis, tautomerism, and antimicrobial, anti-HCV, anti-SSPE, antioxidant, and antitumor activities of arylazobenzosuberones” (Bioorg Med Chem, 2009).
Converted amounts (≈) assume the structure as drawn. The source made the active and inactive calls. No cut-off for these calls is given here.

Legend:
[1] = tested on: Staphylococcus aureus; test: Antimicrobial activity against Staphylococcus aureus at 2.5 ug/mL by agar diffusion method; assay type: functional; conditions: read-out: IZ
[2] = tested on: Syncephalastrum racemosum; test: Antimicrobial activity against Syncephalastrum racemosum at 1.25 ug/mL by agar diffusion method; assay type: functional; conditions: read-out: IZ
[3] = tested on: Hepatitis C virus; test: Antiviral activity against HCV by cell based replicon assay; assay type: functional, Hepacivirus hominis
Summary of the method: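 HCV replicon cells plated at 1×10^4 per well. Next day incubated at 37 °C with serially diluted compound in DMEM with 2% FBS and 0.5% DMSO. HCV RNA copy number measured by quantitative RT-PCR on total cellular RNA. Each point is the average of five replicates. Cytotoxicity measured by MTS in parallel.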

[4] = tested on: Penicillium italicum; test: Antimicrobial activity against Penicillium italicum at 1.25 ug/mL by agar diffusion method; assay type: functional; conditions: read-out: IZ
[5] = tested on: Staphylococcus aureus; test: Antimicrobial activity against Staphylococcus aureus at 5 ug/mL by agar diffusion method; assay type: functional; conditions: read-out: IZ
[6] = tested on: Penicillium italicum; test: Antimicrobial activity against Penicillium italicum at 2.5 ug/mL by agar diffusion method; assay type: functional; conditions: read-out: IZ
[7] = tested on: Escherichia coli; test: Antimicrobial activity against Escherichia coli at 1.25 ug/mL by agar diffusion method; assay type: functional; conditions: read-out: IZ
[8] = tested on: Pseudomonas aeruginosa; test: Antimicrobial activity against Pseudomonas aeruginosa at 1.25 ug/mL by agar diffusion method; assay type: functional; conditions: read-out: IZ
[9] = tested on: Escherichia coli; test: Antimicrobial activity against Escherichia coli at 5 ug/mL by agar diffusion method; assay type: functional; conditions: read-out: IZ
[10] = tested on: Aspergillus fumigatus; test: Antimicrobial activity against Aspergillus fumigatus at 2.5 ug/mL by agar diffusion method; assay type: functional; conditions: read-out: IZ
[11] = tested on: Syncephalastrum racemosum; test: Antimicrobial activity against Syncephalastrum racemosum at 2.5 ug/mL by agar diffusion method; assay type: functional; conditions: read-out: IZ
[12] = tested on: Bacillus subtilis; test: Antimicrobial activity against Bacillus subtilis at 1.25 ug/mL by agar diffusion method; assay type: functional; conditions: read-out: IZ
[13] = tested on: Escherichia coli; test: Antimicrobial activity against Escherichia coli at 2.5 ug/mL by agar diffusion method; assay type: functional; conditions: read-out: IZ
[14] = tested on: Measles morbillivirus; test: Antiviral activity against Measles virus infected in intracranially dosed hamster assessed as inhibition of subacute sclerosing panencephalitis; assay type: functional
Summary of the method: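 Hamsters under ether anesthesia injected intracranially, into the subarachnoid space at 2 mm depth, at 5, 10 and 20 mg/kg/day for 10 days. Four animals per group sacrificed on days 1–20. Brains homogenized in PBS and centrifuged, supernatant deproteinized with ethanol, then MIC in brain tissue determined by HPLC and bioassay.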

[15] = tested on: Pseudomonas aeruginosa; test: Antimicrobial activity against Pseudomonas aeruginosa at 5 ug/mL by agar diffusion method; assay type: functional; conditions: read-out: IZ
[16] = Antioxidant activity assessed as inhibition of peroxynitrite-mediated 3-nitrotyrosine formation by HPLC; assay type: functional
Summary of the method: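 Tyrosine and peroxynitrite, each 100 µM, reacted with compound at 0–300 µM in 100 mM phosphate buffer pH 7.4 at 37 °C for 15 min. Peroxynitrite made from acidified H2O2 plus KNO2, quenched with NaOH, and kept on ice no longer than 30 min before use.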

[17] = tested on: Staphylococcus aureus; test: Antimicrobial activity against Staphylococcus aureus at 1.25 ug/mL by agar diffusion method; assay type: functional; conditions: read-out: IZ
[18] = tested on: Bacillus subtilis; test: Antimicrobial activity against Bacillus subtilis at 2.5 ug/mL by agar diffusion method; assay type: functional; conditions: read-out: IZ
[19] = tested on: Aspergillus fumigatus; test: Antimicrobial activity against Aspergillus fumigatus at 5 ug/mL by agar diffusion method; assay type: functional; conditions: read-out: IZ
[20] = tested on: Aspergillus fumigatus; test: Antimicrobial activity against Aspergillus fumigatus at 1.25 ug/mL by agar diffusion method; assay type: functional; conditions: read-out: IZ
[21] = target: DNA topoisomerase 2-alpha (Mus musculus) (UniProt Q01320); test: Inhibition of topoisomerase 2 from mouse P388 cells assessed as relaxation of pBR322 DNA by agarose gel electrophoresis relative to etoposide; assay type: cell-based
Summary of the method: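 Topoisomerase II purified from P388 cells. One unit relaxes 0.125 µg supercoiled pBR322 DNA, incubated with or without inhibitor at 30 °C for 1 h in 50 mM Tris-HCl pH 8.0, 100 mM KCl, 10 mM MgCl2, 0.5 mM DTT, 1 mM ATP and 30 µg/ml BSA. Products run on 0.7% agarose in TBE, stained with ethidium bromide and imaged under UV.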

[22] = tested on: Candida albicans; test: Antimicrobial activity against Candida albicans at 1.25 ug/mL by agar diffusion method; assay type: functional; conditions: read-out: IZ
[23] = tested on: Candida albicans; test: Antimicrobial activity against Candida albicans at 5 ug/mL by agar diffusion method; assay type: functional; conditions: read-out: IZ
[24] = tested on: Radical scavenging activity; test: Antioxidant activity assessed as DPPH free radical scavenging activity by measuring reduction in DPPH absorbance by ELISA relative to untreated control; assay type: functional; design: concentration or dose not given beside the values
Summary of the method: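 Test compounds dissolved in DMSO, ascorbic acid standard in water, both serially diluted. 10 µl sample added to 90 µl of 100 µM DPPH in methanol and kept in the dark at 37 °C for 30 min. Absorbance read at 515 nm. Blank is DMSO plus DPPH. % reduction = (A_B − A_A)/A_B × 100. Run in triplicate.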

[25] = tested on: Candida albicans; test: Antimicrobial activity against Candida albicans at 2.5 ug/mL by agar diffusion method; assay type: functional; conditions: read-out: IZ
[26] = tested on: Penicillium italicum; test: Antimicrobial activity against Penicillium italicum at 5 ug/mL by agar diffusion method; assay type: functional; conditions: read-out: IZ
[27] = tested on: MC-38; test: Antitumor activity against mouse Colon 38 cells implanted in iv dosed C57BL/6 mouse administered as single dose; assay type: functional, organism-based
Summary of the method: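 Female C57BL/6 mice, 6 weeks old, given about 30 mg Colon 38 tumor tissue s.c. in the flank. Randomized into groups of n = 5 when tumors reached about 300 mm3 (day 1). Compound in 5% glucose given as a single iv tail-vein dose on day 1; controls received 5% glucose. Tumor volume = (length × width²)/2 and body weight tracked.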

[28] = tested on: Bacillus subtilis; test: Antimicrobial activity against Bacillus subtilis at 5 ug/mL by agar diffusion method; assay type: functional; conditions: read-out: IZ
[29] = tested on: Syncephalastrum racemosum; test: Antimicrobial activity against Syncephalastrum racemosum at 5 ug/mL by agar diffusion method; assay type: functional; conditions: read-out: IZ
[30] = target: T1, DNA topoisomerase 1 (Homo sapiens) (UniProt P11387); test: Inhibition of topoisomerase 1 relative to etoposide
T1 sequence (whole entry): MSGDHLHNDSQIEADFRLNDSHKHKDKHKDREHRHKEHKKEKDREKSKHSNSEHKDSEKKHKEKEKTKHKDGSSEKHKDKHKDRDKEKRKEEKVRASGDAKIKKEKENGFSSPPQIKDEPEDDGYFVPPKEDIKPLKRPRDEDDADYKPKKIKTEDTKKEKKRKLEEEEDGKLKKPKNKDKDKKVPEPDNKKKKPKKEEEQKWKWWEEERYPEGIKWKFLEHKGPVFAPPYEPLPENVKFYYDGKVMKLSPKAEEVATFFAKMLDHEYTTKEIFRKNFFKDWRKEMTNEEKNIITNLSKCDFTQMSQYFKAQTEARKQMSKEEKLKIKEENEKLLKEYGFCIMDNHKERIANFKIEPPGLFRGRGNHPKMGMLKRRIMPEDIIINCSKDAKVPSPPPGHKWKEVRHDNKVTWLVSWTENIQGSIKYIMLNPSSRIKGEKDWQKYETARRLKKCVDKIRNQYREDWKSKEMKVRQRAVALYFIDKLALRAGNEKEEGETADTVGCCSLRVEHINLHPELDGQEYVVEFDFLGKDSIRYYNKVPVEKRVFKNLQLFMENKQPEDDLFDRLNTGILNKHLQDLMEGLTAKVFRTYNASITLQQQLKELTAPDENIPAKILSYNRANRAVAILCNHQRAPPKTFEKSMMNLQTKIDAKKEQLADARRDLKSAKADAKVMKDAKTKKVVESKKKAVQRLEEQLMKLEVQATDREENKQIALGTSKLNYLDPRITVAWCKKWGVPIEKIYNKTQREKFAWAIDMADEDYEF

[31] = tested on: Pseudomonas aeruginosa; test: Antimicrobial activity against Pseudomonas aeruginosa at 2.5 ug/mL by agar diffusion method; assay type: functional; conditions: read-out: IZ

DNA topoisomerase 2-alpha (Mus musculus), sequence (Q01320 whole entry): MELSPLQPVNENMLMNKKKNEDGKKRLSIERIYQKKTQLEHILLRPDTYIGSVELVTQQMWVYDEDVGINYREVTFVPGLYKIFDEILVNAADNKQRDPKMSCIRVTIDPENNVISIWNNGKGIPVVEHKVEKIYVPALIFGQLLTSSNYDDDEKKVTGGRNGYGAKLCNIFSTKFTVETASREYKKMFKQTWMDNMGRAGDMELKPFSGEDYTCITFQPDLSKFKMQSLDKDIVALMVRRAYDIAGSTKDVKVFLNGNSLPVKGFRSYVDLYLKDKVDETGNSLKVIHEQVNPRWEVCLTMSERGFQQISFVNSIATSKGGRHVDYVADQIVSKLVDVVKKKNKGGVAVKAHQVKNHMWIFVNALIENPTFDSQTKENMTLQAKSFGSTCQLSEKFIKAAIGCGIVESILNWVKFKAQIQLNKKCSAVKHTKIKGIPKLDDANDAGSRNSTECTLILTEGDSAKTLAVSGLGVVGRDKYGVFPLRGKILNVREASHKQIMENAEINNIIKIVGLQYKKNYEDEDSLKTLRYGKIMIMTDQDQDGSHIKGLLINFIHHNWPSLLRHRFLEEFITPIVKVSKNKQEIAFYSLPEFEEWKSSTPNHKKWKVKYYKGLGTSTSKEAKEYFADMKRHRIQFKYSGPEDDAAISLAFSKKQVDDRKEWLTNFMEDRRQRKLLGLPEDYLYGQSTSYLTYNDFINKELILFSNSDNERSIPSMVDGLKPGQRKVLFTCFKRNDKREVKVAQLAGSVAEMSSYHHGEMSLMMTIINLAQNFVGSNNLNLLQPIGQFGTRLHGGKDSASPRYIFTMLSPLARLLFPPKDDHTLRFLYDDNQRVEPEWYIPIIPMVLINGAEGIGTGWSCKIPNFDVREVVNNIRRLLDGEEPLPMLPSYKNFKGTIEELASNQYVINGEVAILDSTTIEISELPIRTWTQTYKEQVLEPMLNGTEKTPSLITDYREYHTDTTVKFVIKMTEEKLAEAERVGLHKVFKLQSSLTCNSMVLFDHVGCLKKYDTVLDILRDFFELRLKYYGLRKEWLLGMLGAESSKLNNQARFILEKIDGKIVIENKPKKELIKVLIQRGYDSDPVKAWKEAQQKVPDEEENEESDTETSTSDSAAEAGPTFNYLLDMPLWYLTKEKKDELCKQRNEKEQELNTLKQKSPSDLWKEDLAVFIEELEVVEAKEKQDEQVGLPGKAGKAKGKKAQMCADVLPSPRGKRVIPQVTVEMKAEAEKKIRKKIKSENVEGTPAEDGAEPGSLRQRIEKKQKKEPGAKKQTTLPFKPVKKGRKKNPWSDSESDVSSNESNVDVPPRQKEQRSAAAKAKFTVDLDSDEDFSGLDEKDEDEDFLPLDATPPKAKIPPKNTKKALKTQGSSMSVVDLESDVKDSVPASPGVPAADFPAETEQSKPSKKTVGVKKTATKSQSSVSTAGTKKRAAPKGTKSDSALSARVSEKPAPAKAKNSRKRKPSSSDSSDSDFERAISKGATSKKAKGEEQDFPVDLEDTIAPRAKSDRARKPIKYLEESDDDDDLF

Compound	zone of inhibition at 2.5 µg/mL [1]	zone of inhibition at 1.25 µg/mL [2]	MIC [3]	zone of inhibition at 1.25 µg/mL [4]	zone of inhibition at 5 µg/mL [5]	zone of inhibition at 2.5 µg/mL [6]	zone of inhibition at 1.25 µg/mL [7]	zone of inhibition at 1.25 µg/mL [8]	zone of inhibition at 5 µg/mL [9]	zone of inhibition at 2.5 µg/mL [10]	zone of inhibition at 2.5 µg/mL [11]	zone of inhibition at 1.25 µg/mL [12]	zone of inhibition at 2.5 µg/mL [13]	MIC [14]	zone of inhibition at 5 µg/mL [15]	zone of inhibition at 1.25 µg/mL [17]	zone of inhibition at 2.5 µg/mL [18]	zone of inhibition at 5 µg/mL [19]	zone of inhibition at 1.25 µg/mL [20]	zone of inhibition at 1.25 µg/mL [22]	also measured
O=C1/C(=N/Nc2cccc(Cl)c2)CCCc2ccccc21	9 mm	6 mm	1 µg/mL (≈ 3.35 µM)	0 mm	12 mm	0 mm	0 mm	0 mm	9 mm	8 mm	9 mm	7 mm	0 mm	6 µg/mL (≈ 20.1 µM)	0 mm	5 mm	10 mm	14 mm	6 mm	7 mm	IC50 [16]: 54.1 µM; Ratio [21]: 5; zone of inhibition at 5 µg/mL [23]: 15 mm; Activity [24]: 84.1%; zone of inhibition at 2.5 µg/mL [25]: 11 mm; zone of inhibition at 5 µg/mL [26]: 0 mm; Activity [27]: Active; zone of inhibition at 5 µg/mL [28]: 17 mm; zone of inhibition at 5 µg/mL [29]: 16 mm; Ratio [30]: 4.9; zone of inhibition at 2.5 µg/mL [31]: 0 mm
c1ccc2c(c1)CCCc1nnc3nncn3c1-2	8 mm	0 mm	–	0 mm	14 mm	0 mm	0 mm	0 mm	9 mm	0 mm	9 mm	4 mm	0 mm	–	0 mm	5 mm	7 mm	10 mm	0 mm	0 mm	zone of inhibition at 5 µg/mL [23]: 9 mm; zone of inhibition at 2.5 µg/mL [25]: 4 mm; zone of inhibition at 5 µg/mL [26]: 8 mm; zone of inhibition at 5 µg/mL [28]: 16 mm; zone of inhibition at 5 µg/mL [29]: 18 mm; zone of inhibition at 2.5 µg/mL [31]: 0 mm
O=C1/C(=N/Nc2ccc([N+](=O)[O-])cc2)CCCc2ccccc21	3 mm	4 mm	1.03 µg/mL (≈ 3.34 µM)	0 mm	9 mm	0 mm	0 mm	0 mm	8 mm	8 mm	9 mm	3 mm	0 mm	6.08 µg/mL (≈ 19.7 µM)	0 mm	0 mm	8 mm	18 mm	5 mm	0 mm	IC50 [16]: 5.13 µM; Ratio [21]: 4.6; zone of inhibition at 5 µg/mL [23]: 12 mm; Activity [24]: 82%; zone of inhibition at 2.5 µg/mL [25]: 6 mm; zone of inhibition at 5 µg/mL [26]: 0 mm; Activity [27]: Active; zone of inhibition at 5 µg/mL [28]: 14 mm; zone of inhibition at 5 µg/mL [29]: 16 mm; Ratio [30]: 4.4; zone of inhibition at 2.5 µg/mL [31]: 0 mm
NC(=O)c1ncn([C@@H]2O[C@H](CO)[C@@H](O)[C@H]2O)n1 [RIBAVIRIN]	–	–	16.1 µg/mL (≈ 66.1 µM)	–	–	–	–	–	–	–	–	–	–	77.9 µg/mL (≈ 319 µM)	–	–	–	–	–	–	–
O=C1O[C@H]([C@@H](O)CO)C(O)=C1O	–	–	–	–	–	–	–	–	–	–	–	–	–	–	–	–	–	–	–	–	Activity [24]: 79%
